Measured values: ChEMBL document CHEMBL4024792, “(N-Hydroxycarbonylbenylamino)quinolines as Selective Histone Deacetylase 6 Inhibitors Suppress Growth of Multiple Myeloma in Vitro and in Vivo” (J Med Chem, 2018)

How the values were obtained:
Histone deacetylase 2 = Histone deacetylase 2 (Homo sapiens, UniProt Q92769); assay: Inhibition of full length recombinant human C-terminal GST-tagged HDAC2 expressed in baculovirus infected insect cells using RHK-K(Ac)-AMC as substrate after 60 mins by fluorescence assay
[1] = molecular target: Histone deacetylase 3/Nuclear receptor corepressor 2 (HDAC3/NCoR2) (Homo sapiens, UniProt O15379); assay: Inhibition of full length recombinant human C-terminal His-tagged HDAC3/N-terminal GST-tagged NCOR2 (395 to 489 residues) expressed in insect cells using RHK-K(Ac)-AMC as substrate after 60 mins by fluorescence assay
Histone deacetylase 4 = Histone deacetylase 4 (Homo sapiens, UniProt P56524); assay: Inhibition of recombinant human C-terminal His-tagged/N-terminal GST-tagged HDAC4 (627 to 1084 residues) expressed in insect cells using Boc-K(Ac)-AMC as substrate after 60 mins by fluorescence assay
Histone deacetylase 8 = molecular target: T1, Histone deacetylase 8 (Homo sapiens, UniProt Q9BY41); assay: Inhibition of recombinant human C-terminal His-tagged/N-terminal Strep2-tagged HDAC8 (1 to 377 residues) expressed in insect cells using RHK-K(Ac)-AMC as substrate after 60 mins by fluorescence assay
T1 sequence (Q9BY41 whole entry): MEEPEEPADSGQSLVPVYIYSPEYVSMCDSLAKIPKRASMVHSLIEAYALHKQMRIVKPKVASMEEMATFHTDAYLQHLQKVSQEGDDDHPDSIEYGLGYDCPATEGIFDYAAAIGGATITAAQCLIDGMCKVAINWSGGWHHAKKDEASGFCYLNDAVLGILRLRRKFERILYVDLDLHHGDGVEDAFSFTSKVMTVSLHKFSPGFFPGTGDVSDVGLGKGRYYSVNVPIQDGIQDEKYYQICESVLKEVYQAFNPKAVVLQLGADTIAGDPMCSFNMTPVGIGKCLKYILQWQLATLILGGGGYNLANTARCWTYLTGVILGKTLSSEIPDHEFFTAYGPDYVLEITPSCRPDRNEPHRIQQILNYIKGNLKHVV

Histone deacetylase 9 = Histone deacetylase 9 (Homo sapiens, UniProt Q9UKV0); assay: Inhibition of HDAC9 (unknown origin)
[2] = molecular target: T2, Protein deacetylase HDAC6 (Homo sapiens) (UniProt Q9UBN7); assay: Inhibition of HDAC6 in human RPMI8226 cells assessed as increase in acetylated tubulin level by immunoblot analysis relative to control; assay type: cell-based
T2 sequence (whole entry): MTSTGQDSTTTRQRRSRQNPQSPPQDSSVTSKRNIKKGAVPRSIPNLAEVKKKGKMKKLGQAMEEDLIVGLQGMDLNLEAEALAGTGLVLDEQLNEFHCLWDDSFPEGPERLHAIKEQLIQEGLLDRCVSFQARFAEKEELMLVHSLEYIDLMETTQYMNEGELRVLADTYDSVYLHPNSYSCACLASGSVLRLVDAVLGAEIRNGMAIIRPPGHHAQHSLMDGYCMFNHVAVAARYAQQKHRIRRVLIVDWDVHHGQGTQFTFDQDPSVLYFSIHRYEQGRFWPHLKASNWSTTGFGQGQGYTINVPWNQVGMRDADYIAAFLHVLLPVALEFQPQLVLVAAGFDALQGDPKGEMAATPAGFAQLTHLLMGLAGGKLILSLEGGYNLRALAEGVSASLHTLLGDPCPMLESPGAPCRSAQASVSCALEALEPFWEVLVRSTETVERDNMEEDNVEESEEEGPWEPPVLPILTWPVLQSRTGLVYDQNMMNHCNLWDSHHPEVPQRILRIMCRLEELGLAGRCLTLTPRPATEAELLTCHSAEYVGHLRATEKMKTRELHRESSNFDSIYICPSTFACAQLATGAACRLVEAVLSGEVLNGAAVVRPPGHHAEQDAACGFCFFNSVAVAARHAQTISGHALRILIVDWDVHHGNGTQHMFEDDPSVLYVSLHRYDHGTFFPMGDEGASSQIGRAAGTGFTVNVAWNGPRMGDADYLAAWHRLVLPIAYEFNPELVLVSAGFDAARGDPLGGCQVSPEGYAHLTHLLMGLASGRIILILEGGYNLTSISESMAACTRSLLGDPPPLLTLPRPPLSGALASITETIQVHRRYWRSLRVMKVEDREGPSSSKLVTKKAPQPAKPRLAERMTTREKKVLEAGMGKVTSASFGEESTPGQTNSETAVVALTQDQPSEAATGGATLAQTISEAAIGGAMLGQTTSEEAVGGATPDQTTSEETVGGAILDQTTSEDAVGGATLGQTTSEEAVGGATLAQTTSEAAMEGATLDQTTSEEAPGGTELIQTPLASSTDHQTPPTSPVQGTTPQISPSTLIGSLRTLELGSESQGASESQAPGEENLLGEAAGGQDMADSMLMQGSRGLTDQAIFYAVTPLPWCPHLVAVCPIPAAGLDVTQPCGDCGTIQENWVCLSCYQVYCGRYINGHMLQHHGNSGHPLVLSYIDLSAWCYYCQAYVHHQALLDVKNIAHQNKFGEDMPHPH
In short: (§1)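 Multiple myeloma cells harvested in Tris-HCl lysis buffer (pH 7.4) with protease and phosphatase inhibitors, then centrifuged 17,000 g for 30 min at 4 °C. Lysates immunoblotted with specific antibodies for acetylated α-tubulin. Signal detected by ECL on film.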

[3] = molecular target: T2, Protein deacetylase HDAC6 (Homo sapiens); assay: Inhibition of HDAC6 in human NCI-H929 cells assessed as increase in acetylated tubulin level by immunoblot analysis relative to control; assay type: cell-based; in short: as §1
RPMI-8226 [4] = assay: Antiproliferative activity against human RPMI8226 cells after 48 hrs by SRB assay; assay type: functional; details: RPMI-8226, 48 h
In short: (§2)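 Cells were exposed to test compounds at the indicated concentrations for 48 h. They were then fixed with 10% trichloroacetic acid, stained 30 min with 0.4% SRB in 1% AcOH, and washed with 1% AcOH. Bound dye was solubilized in 10 mM Tris base and OD read at 510 nm. Lines cultured in RPMI 1640 with 20% FBS and penicillin/streptomycin, 37°C, 5% CO2.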

U-266 = assay: Antiproliferative activity against human U266 cells after 48 hrs by SRB assay; assay type: functional; details: U-266, 48 h; in short: as §2
RPMI-8226 [5] = assay: Antitumor activity against human RPMI8226 cells xenografted in nude mouse assessed as tumor growth inhibition at 30 mg/kg, iv or ip administered for 5 days followed by 2 days off for 35 days cotreated with bortezomib relative to control; assay type: functional; details: read-out: TGI
In short: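 RPMI 8226 cells (1 × 10^7) implanted s.c. in eight-week-old male nude mice. At mean tumor volume 200 mm3, mice randomized into four groups (n = 8). Caliper measurement every 3–4 days, volume L×W²/2. %TGI computed from treated versus control volume changes relative to time 0.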

Salmonella typhimurium = assay: Mutagenicity in Salmonella typhimurium TA100 assessed as increase in number of revertant colonies at 3 to 3000 ug/plate in absence of S9 fraction by Ames test; assay type: toxicity; details: salmonella enterica subsp. enterica serovar typhimurium
In short: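 Ames test, TA98 and TA100. Overnight broth cultures preincubated 20 min at 35-37 °C with compound (DMSO stock) plus Aroclor 1254-induced rat liver S9 mix or PBS, then plated in top agar with 0.05 mM histidine/biotin. Final 3-3000 µg/plate; revertants counted after 72 h at 37 °C. ≥3-fold over vehicle = mutagenic; ≤50% = cytotoxic.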

Sequence of Histone deacetylase 9 (Q9UKV0 whole entry): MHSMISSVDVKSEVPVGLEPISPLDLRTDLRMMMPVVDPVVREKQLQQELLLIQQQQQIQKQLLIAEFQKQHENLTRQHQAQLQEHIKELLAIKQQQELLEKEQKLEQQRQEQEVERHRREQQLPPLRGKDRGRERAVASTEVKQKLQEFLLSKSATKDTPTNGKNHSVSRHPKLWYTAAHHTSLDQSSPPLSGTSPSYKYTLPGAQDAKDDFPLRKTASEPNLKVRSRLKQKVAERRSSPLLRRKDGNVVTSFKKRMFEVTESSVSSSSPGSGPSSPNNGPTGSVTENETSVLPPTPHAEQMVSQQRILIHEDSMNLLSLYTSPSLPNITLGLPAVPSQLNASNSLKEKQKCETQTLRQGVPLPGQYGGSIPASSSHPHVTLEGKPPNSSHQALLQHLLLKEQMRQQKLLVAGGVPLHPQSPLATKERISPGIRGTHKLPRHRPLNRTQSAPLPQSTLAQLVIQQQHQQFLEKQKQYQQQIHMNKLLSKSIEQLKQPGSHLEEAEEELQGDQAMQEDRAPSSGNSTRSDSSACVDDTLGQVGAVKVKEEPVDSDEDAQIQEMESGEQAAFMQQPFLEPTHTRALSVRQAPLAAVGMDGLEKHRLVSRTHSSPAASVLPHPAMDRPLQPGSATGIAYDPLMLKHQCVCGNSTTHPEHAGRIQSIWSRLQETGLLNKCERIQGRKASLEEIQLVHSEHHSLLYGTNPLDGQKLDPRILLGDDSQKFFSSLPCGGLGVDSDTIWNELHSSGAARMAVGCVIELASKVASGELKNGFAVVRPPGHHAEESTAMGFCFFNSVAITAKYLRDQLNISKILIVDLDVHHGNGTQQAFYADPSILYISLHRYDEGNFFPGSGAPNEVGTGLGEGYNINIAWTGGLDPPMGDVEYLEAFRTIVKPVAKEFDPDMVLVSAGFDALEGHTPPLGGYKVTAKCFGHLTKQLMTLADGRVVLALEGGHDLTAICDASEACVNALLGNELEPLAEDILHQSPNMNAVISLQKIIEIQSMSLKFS
Sequence of Histone deacetylase 2 (Q92769 whole entry, the tested form may be a part): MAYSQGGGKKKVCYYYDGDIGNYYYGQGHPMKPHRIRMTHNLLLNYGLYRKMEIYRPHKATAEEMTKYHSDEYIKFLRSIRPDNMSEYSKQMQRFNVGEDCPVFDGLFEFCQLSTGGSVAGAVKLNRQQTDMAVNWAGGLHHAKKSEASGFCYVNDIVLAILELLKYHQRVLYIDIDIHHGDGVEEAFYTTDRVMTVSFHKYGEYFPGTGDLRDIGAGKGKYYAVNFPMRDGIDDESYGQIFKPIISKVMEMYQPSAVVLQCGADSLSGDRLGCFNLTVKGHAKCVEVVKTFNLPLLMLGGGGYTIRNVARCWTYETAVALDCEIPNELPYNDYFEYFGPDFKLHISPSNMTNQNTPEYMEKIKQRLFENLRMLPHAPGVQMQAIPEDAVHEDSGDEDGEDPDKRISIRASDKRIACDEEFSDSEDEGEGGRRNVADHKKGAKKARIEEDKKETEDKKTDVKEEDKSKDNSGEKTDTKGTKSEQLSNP
Sequence of Histone deacetylase 4 (P56524 whole entry, the tested form may be a part): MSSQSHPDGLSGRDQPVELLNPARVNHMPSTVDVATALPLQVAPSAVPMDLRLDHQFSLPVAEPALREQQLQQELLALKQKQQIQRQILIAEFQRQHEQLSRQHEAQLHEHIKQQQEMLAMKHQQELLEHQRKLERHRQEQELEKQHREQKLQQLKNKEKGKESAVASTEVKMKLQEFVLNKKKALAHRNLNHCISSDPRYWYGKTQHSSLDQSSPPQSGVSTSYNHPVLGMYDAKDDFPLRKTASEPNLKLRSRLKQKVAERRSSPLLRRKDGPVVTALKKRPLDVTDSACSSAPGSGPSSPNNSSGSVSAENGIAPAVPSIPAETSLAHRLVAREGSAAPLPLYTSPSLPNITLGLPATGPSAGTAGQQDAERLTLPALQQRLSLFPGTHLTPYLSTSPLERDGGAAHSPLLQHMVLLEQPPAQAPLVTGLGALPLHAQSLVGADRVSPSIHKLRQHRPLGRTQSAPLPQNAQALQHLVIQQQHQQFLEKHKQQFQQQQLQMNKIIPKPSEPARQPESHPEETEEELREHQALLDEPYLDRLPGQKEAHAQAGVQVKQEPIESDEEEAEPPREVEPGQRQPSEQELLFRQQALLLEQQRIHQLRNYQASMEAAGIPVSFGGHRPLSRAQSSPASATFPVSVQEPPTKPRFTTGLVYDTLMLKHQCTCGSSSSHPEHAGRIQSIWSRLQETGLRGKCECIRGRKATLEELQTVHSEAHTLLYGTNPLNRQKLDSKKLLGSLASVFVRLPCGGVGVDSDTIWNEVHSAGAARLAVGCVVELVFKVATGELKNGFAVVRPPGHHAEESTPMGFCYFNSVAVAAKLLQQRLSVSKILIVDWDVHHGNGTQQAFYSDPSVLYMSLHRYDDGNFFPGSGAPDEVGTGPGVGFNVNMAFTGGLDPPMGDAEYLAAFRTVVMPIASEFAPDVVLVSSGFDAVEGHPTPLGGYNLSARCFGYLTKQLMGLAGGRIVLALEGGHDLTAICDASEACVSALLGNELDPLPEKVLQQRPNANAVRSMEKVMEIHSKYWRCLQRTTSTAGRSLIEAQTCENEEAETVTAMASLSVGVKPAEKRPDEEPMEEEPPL

IC50 (Histone deacetylase 2) [µM] | IC50 [1] [µM] | IC50 (Histone deacetylase 4) [µM] | IC50 (Histone deacetylase 8) [µM] | IC50 (Histone deacetylase 9) [µM] | inhibition [2] | inhibition [3] | GI50 (RPMI-8226 [4]) [µM] | Structure (SMILES) | GI50 (U-266) [µM] | inhibition in vivo at 30 mg/kg (RPMI-8226 [5]) [%] | Activity (Salmonella typhimurium)
12.5 | 7.75 | 4.44 | 1.19 | 1.53 | Dose-dependent effect | Dose-dependent effect | 7.49 | O=C(NO)c1ccc(CNc2cccc3cccnc23)cc1 | 40.6 | 86.2 | Non-Toxic
8.61 | 5.48 | 4.82 | 0.636 | 1.92 | Dose-dependent effect | Dose-dependent effect | 11 | O=C(NO)c1ccc(CNc2cccc3ncccc23)cc1 | 28.4 |  | 
